Most compounds without a hit are left out; they make up all but 4.8% or so of the library.
Beta apoptosis = beta cell apoptosis inhibition; INS-1E cytokine-induced death, ATP luminescence, 48 h; percent of positive-control rescue, neutral wells zero; protection from apoptosis, % (test concentration not listed); 0.8% of 300,000 active; AID 435005;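 active = Every replicate reaches about 75%, or at least half do and their mean reaches it too, limit read from the data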;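 note: higher means more ATP so stronger rescue from cytokine killing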
CHOP UPR activ = apoptotic UPR (CHOP) activation; 0.34% of 330,000 active; CHO-CHOP luciferase reporter, luminescence; percent of tunicamycin response over DMSO baseline; activation, % at 10 µM; AID 449763;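 active = at 10 µM dose, activation of 40% or more, normalized to positive control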
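Test system: CHO CHOP reporter cells. Input: 500 CHO-CHOP cells per well. Medium: F12 with 10% FBS. Technique: luciferase luminescence. Measure: percent activation relative to tunicamycin control. Dosing: 10 µM compound, 0.5% DMSO. Timing: 16-18 h cell attachment, then 6 h compound exposure, 37 °C.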
XBP1 UPR activ = adaptive UPR (XBP1) activation | activation, % at 20 µM | 0.33% of 330,000 active | CHO-XBP1 luciferase reporter, IRE1-XBP1 UPR activation, luminescence; percent of tunicamycin response, DMSO as zero;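 active = versus positive control, 20 µM dose yields 30% or more activation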
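Assay system: IRE1-XBP1 luciferase reporter CHO line. Input: 1000 cells/well. Buffer or medium: F12 with 10% serum. Doses: 20 µM, 1% DMSO. Times: overnight seeding at 37 °C, 6 h compound treatment at 37 °C. Technique: Steady-Glo luciferase glow luminescence, 10 min after reagent addition.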
Mdm2 MdmX PPI = human Mdm2/MdmX binding inhibition. O15151+Q00987. SaOS-2 split-luciferase Mdm2/MdmX complementation, luminescence. inhibition, % at 8 µM. 3% of 330,000 active. AID 485346;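 active = inhibition of at least 50% at 8 µM in the primary screen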
Target sequence (O15151 whole entry, looked up): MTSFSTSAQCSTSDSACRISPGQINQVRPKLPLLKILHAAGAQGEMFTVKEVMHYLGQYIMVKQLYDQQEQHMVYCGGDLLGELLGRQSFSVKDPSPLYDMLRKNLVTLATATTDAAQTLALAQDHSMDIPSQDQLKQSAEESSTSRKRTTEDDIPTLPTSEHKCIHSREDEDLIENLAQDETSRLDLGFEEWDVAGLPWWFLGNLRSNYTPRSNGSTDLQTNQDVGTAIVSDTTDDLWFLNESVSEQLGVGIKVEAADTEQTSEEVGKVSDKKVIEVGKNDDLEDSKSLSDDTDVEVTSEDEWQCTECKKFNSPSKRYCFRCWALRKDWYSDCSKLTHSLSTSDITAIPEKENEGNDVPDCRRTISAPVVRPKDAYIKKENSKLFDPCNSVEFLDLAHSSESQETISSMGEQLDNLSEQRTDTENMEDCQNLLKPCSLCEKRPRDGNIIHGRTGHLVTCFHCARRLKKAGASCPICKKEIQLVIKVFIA
Target sequence (Q00987 whole entry, looked up): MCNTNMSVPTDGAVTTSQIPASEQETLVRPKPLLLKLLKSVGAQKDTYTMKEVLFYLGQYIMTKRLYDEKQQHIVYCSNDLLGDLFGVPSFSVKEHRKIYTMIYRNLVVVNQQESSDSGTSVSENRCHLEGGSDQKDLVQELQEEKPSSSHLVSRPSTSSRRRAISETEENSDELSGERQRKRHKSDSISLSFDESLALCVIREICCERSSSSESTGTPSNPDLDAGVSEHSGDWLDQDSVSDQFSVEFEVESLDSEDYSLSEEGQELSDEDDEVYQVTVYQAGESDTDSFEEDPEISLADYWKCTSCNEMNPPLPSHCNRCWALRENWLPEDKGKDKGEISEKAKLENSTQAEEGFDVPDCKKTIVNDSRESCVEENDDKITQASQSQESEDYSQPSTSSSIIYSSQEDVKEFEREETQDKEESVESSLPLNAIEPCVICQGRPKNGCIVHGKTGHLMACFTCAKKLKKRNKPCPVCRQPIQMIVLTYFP
CSC inhib = cancer stem cell inhibition; inhibition, % at 7.5 µM; AID 2717; 1.1% of 300,000 active; cancer stem cell-like cells viability, luminescence; in the data active = inhibition above about 75%; tested in HMLE shEcad cells
SKKanGAS inh = SKKanGAS growth inhibition | 1.3% of 300,000 active | AID 1662 | S. pyogenes SKKanGAS, kanamycin growth, BacTiter-Glo, 6 h | inhibition, % at 7.5 µM;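 active = mean replicate score, as percent of positive control median, at least 50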;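 note: strain carries kanamycin resistance gene driven by streptokinase promoter and grows in 40 µg/ml kanamycin; loss of luminescence reflects streptokinase promoter inhibition or plain growth inhibition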
Mdm2 MdmX conf = human Mdm2/MdmX binding inhibition, confirmed | shares compounds with Mdm2 MdmX PPI | luminescent assay | inhibition, % at 8 µM | 55% of 10,000 active; in the data active = inhibition above about 40%
Full FLuc ctr = full-length luciferase inhibition in Mdm2/MdmX counter-screen; SaOS-2 full-length luciferase counterscreen, luminescence; shares compounds with Mdm2 MdmX PPI; 77% of 6,200 active; inhibition, % at 8 µM;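 active = mean inhibition at 8 µM reaching about 37%, which flags the compound as non-specific, limit read from the data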;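 note: p53-null SaOS-2 cells with luciferase driven by a doxycycline-inducible promoter; compound on cells about two nights before reading with doxycycline added after day one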
Of the large screens only hits and unclear results are named; the others gave an inactive call (follow-up assays come after a bar, where shown).

Cc1cccc(C)c1NCC(=O)N1CCN(Cc2ccccc2)CC1	none
Cc1cc(OCC(=O)NCCc2c[nH]c3ccccc23)c2c(C)cc(=O)oc2c1	none (no result: Beta apoptosis)
CC(/C=C/C=C/c1ccccc1)=N\NC(=O)c1cccnc1	none
CCc1ccc2[nH]c(=O)c(CN(Cc3ccc4c(c3)OCO4)Cc3nnnn3C3CCCC3)cc2c1	Mdm2 MdmX PPI 64 | Mdm2 MdmX conf inactive
CN(C)CC(=O)N1c2ccccc2CCc2ccc(NC(=O)c3ccc(N)cc3)cc21	none
Cn1c(=O)c(C(=O)NCCO)c(O)c2ccccc21	none
Clc1ccc(Nc2ncnc3ccc(Br)cc23)cc1	Mdm2 MdmX PPI 77, CSC inhib inconclusive | Mdm2 MdmX conf 61 | Full FLuc ctr 37
N=c1n(CC(=O)c2ccc(Br)s2)c2ccccc2n1Cc1ccccc1	Mdm2 MdmX PPI 97 | Mdm2 MdmX conf 62 | Full FLuc ctr 53
CCC1=NN(C(=O)c2ccccc2Br)C(O)(c2ccc(Br)cc2)C1 (stereo not drawn)	none
CC1CC1C(=O)OCC(=O)Nc1cc(S(=O)(=O)N2CCCCC2)ccc1Cl (stereo not drawn)	none (no result: SKKanGAS inh)
COc1cccc(CC(NC(C)=O)C(=O)NC2CCN(C(=O)c3ccc(Cl)cc3)CC2)c1 (stereo not drawn)	none (no result: Beta apoptosis, CSC inhib)
Oc1ccc2ccccc2c1/C=N/c1nccs1	none
Cc1cc(OCC(=O)N2CCN(c3ccccc3)CC2)c2c(C)c(C)c(=O)oc2c1	Mdm2 MdmX PPI 64 | Mdm2 MdmX conf 67 | Full FLuc ctr 87
COc1ccc(-c2csc(NC(=S)NC(=O)c3ccc4ccccc4c3)n2)cc1OC	Mdm2 MdmX PPI 78 | Mdm2 MdmX conf inactive
CC(=O)Nc1ccc(SCC(=O)c2cc(C)n(-c3ccccc3F)c2C)cc1	Mdm2 MdmX PPI 72.3, CSC inhib 87.4 | Mdm2 MdmX conf 81.8 | Full FLuc ctr 73.0
Clc1cccc(CN2CCc3c([nH]c4ccccc34)C2)c1	none
Cc1cc(C(=O)CN2C(=O)c3ccccc3S2(=O)=O)c(C)n1C(C)C	Mdm2 MdmX PPI 56.0 (no result: SKKanGAS inh) | Mdm2 MdmX conf 41.0 | Full FLuc ctr 37.0
CC(=O)Nc1ccc(N=Cc2c(O)c3ccccc3oc2=O)cc1	Mdm2 MdmX PPI 53 | Mdm2 MdmX conf inactive
CCc1nnc(NC(=O)c2ccc(S(=O)(=O)N3CCCC(C)C3)cc2)s1 (stereo not drawn)	none (no result: CSC inhib)
Cc1c(-c2ccc(Cl)cc2)oc(=O)c2c(N)n(-c3ccccc3)nc12	Mdm2 MdmX PPI 85.9 | Mdm2 MdmX conf inactive
COc1ccc(OCCC(=O)Nc2nccs2)cc1	none (no result: Beta apoptosis)
O=C(Nc1nc2cc3c(cc2s1)OCCO3)C1=COCCO1	Mdm2 MdmX PPI 87 | Mdm2 MdmX conf 83 | Full FLuc ctr 39
O=C(c1cccs1)N1CCN(S(=O)(=O)c2cccc(Cl)c2Cl)CC1	none (no result: Beta apoptosis, CSC inhib, SKKanGAS inh)
CCC(=O)NC(c1ccc(OC)cc1)c1cc(Cl)c2cccnc2c1O (stereo not drawn)	Beta apoptosis 96, Mdm2 MdmX PPI 79, CSC inhib 119 | Mdm2 MdmX conf 81 | Full FLuc ctr inactive
Cc1cccc(NC(=O)CCC(=O)N/N=C/c2cc([N+](=O)[O-])ccc2O)c1	none
CN(C)S(=O)(=O)c1cccc(-c2nn(-c3ccccc3)cc2/C=C(\C#N)c2nc3ccccc3[nH]2)c1	none

Source: PubChem (several laboratories)
